Measurements gathered from unrelated publications.
Lines come from different studies, so protocols differ. pEC50, pIC50: −log10 of the molar value. ≈ marks a conversion by molar mass, not a printed value.

Compound | target or system | assay | test system | conditions | measurement | value
O=C(N/N=C1\C(=O)N(Cc2ccccc2)c2ccccc21)c1cc2ccccc2[nH]1 | HT-29 | cell growth or viability |  | 30 µM | inhibition | 92.7%
N#Cc1c[nH]c2ccccc12 | Cryptosporidium parvum | parasite growth | HCT-8 | 24 h, intracellular | pEC50 | 3.79
O=C(Nc1cccc(-c2cc(C(=O)O)no2)c1)Nc1ccc(Cl)c(Cl)c1 | Klebsiella pneumoniae | microbial growth, broth dilution | BAA1705 |  | MIC | > 64 µg/mL
Cc1ccc(CN2C(=O)/C(=N\NC(=O)c3cc4ccccc4[nH]3)c3ccccc32)cc1 | HT-29 | cell growth or viability |  |  | pIC50 | 5.61
N#CCc1c[nH]c2ccccc12 | Cryptosporidium parvum | parasite growth | HCT-8 | 24 h, intracellular | EC90 | 1230 µM
C[C@H]1COc2c(N3CCN(C)CC3)c(F)cc3c(=O)c(C(=O)O)cn1c23 | Klebsiella pneumoniae | microbial growth, broth dilution | BAA1705 |  | MIC | 64 µg/mL (≈ 177 µM)
CO[C@H]1/C=C/O[C@@]2(C)Oc3c(C)c(O)c4c(O)c(c(/C=N/N5CCN(C)CC5)c(O)c4c3C2=O)NC(=O)/C(C)=C\C=C\[C@H](C)[C@H](O)[C@@H](C)[C@@H](O)[C@@H](C)[C@H](OC(C)=O)[C@@H]1C | Mycobacterium tuberculosis variant bovis BCG | microbial growth | BCG | 7 days | MIC | 0.1 µg/mL (≈ 0.122 µM)
COC(=O)c1cc(-c2cccc(NC(=O)Nc3ccc(OC)cc3)c2)on1 | Klebsiella pneumoniae | microbial growth, broth dilution | BAA1705 |  | MIC | > 64 µg/mL
CCC(CCCCCCCCCCc1cc(O)cc(O)c1)C(C)C (centres unmarked) | Klebsiella pneumoniae | microbial growth | ATCC29665 |  | pIC50 | < 3.70
N#Cc1ccc(CN2C(=O)/C(=N\NC(=O)c3cc4ccccc4[nH]3)c3ccccc32)cc1 | HT-29 | cell growth or viability |  |  | pIC50 | 5.09
COC(=O)c1cc(-c2cccc(NC(=O)Nc3ccc(Cl)c(C(F)(F)F)c3)c2)on1 | Klebsiella pneumoniae | microbial growth, broth dilution | BAA1705 |  | MIC | > 64 µg/mL
O=C(N/N=C1\C(=O)N(Cc2ccc(Cl)cc2)c2ccccc21)c1cc2ccccc2[nH]1 | HT-29 | cell growth or viability |  |  | pIC50 | 5.58
CC(C)CCCCCCCCCCCCc1cc(O)cc(O)c1 | Streptococcus pneumoniae | microbial growth |  |  | pIC50 | 4.11
C=CC(c1ccc(-c2ccc(O)cc2)cc1)n1ccnc1 (centres unmarked) | Mycobacterium tuberculosis variant bovis BCG | microbial growth | BCG |  | MIC50 | > 50 µM
O=C(N/N=C1\C(=O)N(Cc2ccccc2)c2ccc(Cl)cc21)c1cc2ccccc2[nH]1 | Swiss-3T3 | cell growth or viability |  | 72 h | pIC50 | 5.46
Cc1c(NN=C(C#N)C2=NC(=O)CS2)c(=O)n(-c2ccccc2)n1C | Klebsiella pneumoniae | microbial growth, well diffusion |  | 100000 µg/mL | inhibition zone | 25 mm
COC(=O)c1cc(-c2cccc(NC(=S)NC3CCCCC3)c2)on1 | Klebsiella pneumoniae | microbial growth, broth dilution | BAA1705 |  | MIC | > 64 µg/mL
COc1ccc2c(c1)/C(=N/NC(=O)c1cc3ccccc3[nH]1)C(=O)N2Cc1ccccc1 | HT-29 | cell growth or viability |  | 30 µM | inhibition | 94%
CCOC(=O)c1nnn(-c2cccc(NC(=O)Nc3ccc(Cl)c(Cl)c3)c2)c1C | Klebsiella pneumoniae | microbial growth, broth dilution | BAA1705 |  | MIC | > 64 µg/mL
CC(C)CCCCCCCCCCCCCCc1cc(O)cc(O)c1 | Klebsiella pneumoniae | microbial growth | ATCC29665 |  | pIC50 | < 3.70
COc1c2c(cc3c1OCO3)[C@]13C=C[C@H](OC)C[C@@H]1[N@](C2)C[C@H]3OC(=O)c1ccco1 | HT-29 | cell growth or viability, WST-1 |  |  | pIC50 | < 5.00
COC(=O)c1cc(-c2cccc(NC(=O)Nc3ccc(F)c(F)c3)c2)on1 | Klebsiella pneumoniae | microbial growth, broth dilution | BAA1705 |  | MIC | > 64 µg/mL
COc1c2ccoc2cc2oc(=O)ccc12 | RD | cell growth or viability, WST-1 |  | 48 h | pIC50 | 4.50
